Molecules are shown by their SMILES.

The values below come from ChEMBL document CHEMBL1132559 (J Med Chem, 1999).

The target of experiment [1] is Adrenergic receptor alpha-1 (Rattus norvegicus) (UniProt P15823+P23944+P43140). The experiment is described as follows: Displacement of [3H]prazosin from Alpha-1 adrenergic receptor of rat cortical membrane at 10e-7 M. The essentials: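 Single-concentration screen at 10^-7 M: displacement of [3H]prazosin (0.5 nM) from rat cortical membranes, prazosin as reference. Reported as % inhibition versus binding with no drug, mean of duplicate tubes in one experiment. Checked against a verification screen.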

Experiment [2] deals with Norepinephrine transporter (Rattus norvegicus) (UniProt Q9WTR4). Put plainly: Inhibition of [3H]desmethylimipramine binding to […] of rat cortical membrane at 10e-7 M. Put shortly:
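Single-concentration screen at 10^-7 M: displacement of [3H]desmethylimipramine (3.0 nM) from rat cortical membranes, desipramine as reference. Reported as % inhibition versus binding with no drug, mean of duplicate tubes in one experiment.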

The test system of experiment [3] is Serotonin transporter (Rattus norvegicus). The experiment is described as follows: Displacement of [3H]-citalopram from rat forebrain membrane serotonin transporter at 10e-7 M. A general note: In a radioligand displacement assay an active substance lowers the binding of a labelled ligand.
For experiment [4], the target named is T1, Adrenergic receptor alpha-1 (Rattus norvegicus, UniProt P15823+P23944+P43140).
T1 sequence (P15823 whole entry): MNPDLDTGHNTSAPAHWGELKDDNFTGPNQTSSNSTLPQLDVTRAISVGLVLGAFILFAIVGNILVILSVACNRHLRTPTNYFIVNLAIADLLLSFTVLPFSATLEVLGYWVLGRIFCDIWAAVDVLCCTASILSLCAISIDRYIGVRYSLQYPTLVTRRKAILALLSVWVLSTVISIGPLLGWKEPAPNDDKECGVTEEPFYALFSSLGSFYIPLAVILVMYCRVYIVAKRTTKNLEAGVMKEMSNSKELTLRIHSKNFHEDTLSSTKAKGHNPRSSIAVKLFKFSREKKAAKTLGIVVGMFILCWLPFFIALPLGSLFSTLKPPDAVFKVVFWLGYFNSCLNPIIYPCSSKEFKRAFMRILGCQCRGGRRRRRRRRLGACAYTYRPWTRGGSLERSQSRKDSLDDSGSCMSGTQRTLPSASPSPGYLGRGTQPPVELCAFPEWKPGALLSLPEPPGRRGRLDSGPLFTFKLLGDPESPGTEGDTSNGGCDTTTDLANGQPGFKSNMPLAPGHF
T1 sequence (P23944 whole entry): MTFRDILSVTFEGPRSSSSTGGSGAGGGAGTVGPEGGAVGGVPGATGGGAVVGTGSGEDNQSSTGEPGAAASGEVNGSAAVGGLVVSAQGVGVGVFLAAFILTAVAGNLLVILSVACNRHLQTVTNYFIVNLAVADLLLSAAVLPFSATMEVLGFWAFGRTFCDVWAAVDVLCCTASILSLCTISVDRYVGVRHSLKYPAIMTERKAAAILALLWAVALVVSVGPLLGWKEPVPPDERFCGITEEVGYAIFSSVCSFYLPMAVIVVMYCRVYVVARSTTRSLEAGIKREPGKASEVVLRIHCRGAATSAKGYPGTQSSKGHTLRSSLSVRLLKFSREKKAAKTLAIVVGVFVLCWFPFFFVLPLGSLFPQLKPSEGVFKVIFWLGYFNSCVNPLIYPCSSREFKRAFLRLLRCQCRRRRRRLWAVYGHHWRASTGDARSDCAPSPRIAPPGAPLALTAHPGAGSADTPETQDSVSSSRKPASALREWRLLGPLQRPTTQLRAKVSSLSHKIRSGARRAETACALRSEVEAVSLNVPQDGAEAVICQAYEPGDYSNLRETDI
T1 sequence (P43140 whole entry): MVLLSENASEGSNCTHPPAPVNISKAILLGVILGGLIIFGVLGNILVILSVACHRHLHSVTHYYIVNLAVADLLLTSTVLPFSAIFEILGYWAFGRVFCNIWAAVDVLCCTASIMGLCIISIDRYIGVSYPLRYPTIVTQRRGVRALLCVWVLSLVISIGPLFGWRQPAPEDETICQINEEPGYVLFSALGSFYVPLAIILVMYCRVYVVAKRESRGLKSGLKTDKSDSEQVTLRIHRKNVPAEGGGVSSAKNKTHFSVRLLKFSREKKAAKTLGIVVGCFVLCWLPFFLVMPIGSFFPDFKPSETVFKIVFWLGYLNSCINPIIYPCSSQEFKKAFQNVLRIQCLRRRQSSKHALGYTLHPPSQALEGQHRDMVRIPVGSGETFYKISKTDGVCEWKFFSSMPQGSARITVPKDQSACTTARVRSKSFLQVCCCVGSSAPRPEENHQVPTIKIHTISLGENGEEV
Put plainly: Compound was tested for the inhibition of [3H]-prazosin binding to Alpha-1 adrenergic receptor. The experiment is classed as protein assay. The essentials: (§1)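 Radioligand displacement on rat cortical membranes using [3H]prazosin (0.5 nM), with prazosin as the reference compound. IC50 derived from six test concentrations, each in triplicate, in one experiment. Run at an external screening laboratory.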

Experiment [5] addresses D(2) dopamine receptor (Rattus norvegicus) (UniProt P61169). Put plainly: Displacement of [3H]sulpiride from rat striatal membrane Dopamine receptor D2 at 10e-7 M. The essentials: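 Single-concentration screen at 10^-7 M: displacement of [3H]sulpiride (3.0 nM) from rat striatal membranes, sulpiride as reference. Reported as % inhibition versus binding with no drug, mean of duplicate tubes in one experiment.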

For experiment [6], the target named is Histamine H1 receptor (Bos taurus) (UniProt P30546). The experiment is described as follows: Inhibition of [3H]pyrilamine binding to Histamine H1 receptor of bovine cerebellar membrane at 10e-7 M. The essentials:
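Single-concentration screen at 10^-7 M: displacement of [3H]pyrilamine (2.0 nM) from bovine cerebellar membranes, triprolidine as reference. Reported as % inhibition versus binding with no drug, mean of duplicate tubes in one experiment.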

The target of experiment [7] is T2, 5-hydroxytryptamine receptor 2A (Rattus norvegicus, UniProt P14842). The experiment is described as follows: Compound was tested for the inhibition of [3H]ketanserin binding to 5-hydroxytryptamine 2A receptor. The essentials: (§2)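 Radioligand displacement on rat cortical membranes using [3H]ketanserin (1.0 nM), with methysergide as the reference compound. IC50 derived from six test concentrations, each in triplicate, in one experiment. Run at an external screening laboratory.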
T2 sequence (P14842 whole entry): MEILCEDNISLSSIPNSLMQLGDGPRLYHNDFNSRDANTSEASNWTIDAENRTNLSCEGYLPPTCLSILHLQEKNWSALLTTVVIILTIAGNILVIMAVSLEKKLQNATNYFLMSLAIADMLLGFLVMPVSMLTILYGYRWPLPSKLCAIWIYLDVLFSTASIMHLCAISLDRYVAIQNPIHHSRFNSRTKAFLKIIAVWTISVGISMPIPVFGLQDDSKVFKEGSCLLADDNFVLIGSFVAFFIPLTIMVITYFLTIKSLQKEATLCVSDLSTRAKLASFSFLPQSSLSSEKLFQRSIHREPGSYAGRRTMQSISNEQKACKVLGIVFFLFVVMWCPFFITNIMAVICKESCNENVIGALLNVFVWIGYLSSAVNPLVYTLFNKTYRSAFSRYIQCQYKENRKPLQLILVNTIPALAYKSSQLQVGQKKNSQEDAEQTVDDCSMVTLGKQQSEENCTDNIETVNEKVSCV

Experiment [8] concerns Sigma non-opioid intracellular receptor 1 (Sus scrofa). The experiment is described as follows: Inhibition of [3H](+)-pentazocine binding to Sigma opioid receptor type 1 of pig brain membranes at 10e-7 M.
Experiment [9] concerns the target 5-hydroxytryptamine receptor 2A (Rattus norvegicus) (UniProt P14842). Put plainly: Displacement of [3H]ketanserin from rat cortical membrane 5-hydroxytryptamine 2A receptor at 10e-7 M. Put shortly:
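Single-concentration screen at 10^-7 M: displacement of [3H]ketanserin (1.0 nM) from rat cortical membranes, methysergide as reference. Reported as % inhibition versus binding with no drug, mean of duplicate tubes in one experiment. Checked against a verification screen.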

Experiment [10] is filed under the species Rattus norvegicus. The experiment is described as follows: In vitro functional activity (pA2) by using isolated rat aorta smooth muscle preparation (on serotonergic system). The following applies: Muscle tissue, read-out: pA2 (converted). Put shortly: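 Aorta strips from male Sprague–Dawley rats (200-300 g), 3-7 preparations, isometric contraction recorded. Cumulative serotonin concentration-response curves built stepwise once each response was steady.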

For experiment [11], the species on record is Rattus norvegicus. Put plainly: In vitro functional activity (pA2) by using isolated rat vas deferens smooth muscle preparation (on adrenergic system). The following applies: Muscle tissue, read-out: pA2 (converted). The essentials:
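Vas deferens from male Sprague–Dawley rats (200-300 g), 3-4 preparations, isometric contraction recorded. Cumulative L-noradrenaline concentration-response curves built stepwise once each response was steady.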

The target in experiment [12] is T2, 5-hydroxytryptamine receptor 2A. Put plainly: Compound was tested for it's binding affinity towards 5-hydroxytryptamine 2A receptor. The essentials: as §2
Experiment [13] concerns the target T1, Adrenergic receptor alpha-1. The experiment is described as follows: Compound was tested for it's binding affinity towards Alpha-1 adrenergic receptor. The experiment is classed as protein assay. The essentials: as §1
Experiment [14] has the same target. Put plainly: Compound was tested for it's binding affinity towards alpha-1 adrenergic receptor. The experiment is classed as protein assay. Put shortly:
as §1

Sequence of D(2) dopamine receptor (Rattus norvegicus) (P61169 whole entry): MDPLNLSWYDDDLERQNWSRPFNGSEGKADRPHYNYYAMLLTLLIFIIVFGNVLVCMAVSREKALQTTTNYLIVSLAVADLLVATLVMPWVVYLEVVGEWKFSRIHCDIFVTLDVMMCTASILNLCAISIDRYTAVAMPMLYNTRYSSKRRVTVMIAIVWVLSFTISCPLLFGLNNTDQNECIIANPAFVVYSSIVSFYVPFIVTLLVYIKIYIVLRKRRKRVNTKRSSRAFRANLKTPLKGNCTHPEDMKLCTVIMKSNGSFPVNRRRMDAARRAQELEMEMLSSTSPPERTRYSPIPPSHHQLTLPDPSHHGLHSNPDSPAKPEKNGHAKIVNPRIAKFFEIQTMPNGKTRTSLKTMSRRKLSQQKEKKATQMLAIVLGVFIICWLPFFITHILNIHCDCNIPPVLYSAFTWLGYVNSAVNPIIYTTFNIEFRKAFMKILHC
Sequence of Histamine H1 receptor (Bos taurus) (P30546 whole entry): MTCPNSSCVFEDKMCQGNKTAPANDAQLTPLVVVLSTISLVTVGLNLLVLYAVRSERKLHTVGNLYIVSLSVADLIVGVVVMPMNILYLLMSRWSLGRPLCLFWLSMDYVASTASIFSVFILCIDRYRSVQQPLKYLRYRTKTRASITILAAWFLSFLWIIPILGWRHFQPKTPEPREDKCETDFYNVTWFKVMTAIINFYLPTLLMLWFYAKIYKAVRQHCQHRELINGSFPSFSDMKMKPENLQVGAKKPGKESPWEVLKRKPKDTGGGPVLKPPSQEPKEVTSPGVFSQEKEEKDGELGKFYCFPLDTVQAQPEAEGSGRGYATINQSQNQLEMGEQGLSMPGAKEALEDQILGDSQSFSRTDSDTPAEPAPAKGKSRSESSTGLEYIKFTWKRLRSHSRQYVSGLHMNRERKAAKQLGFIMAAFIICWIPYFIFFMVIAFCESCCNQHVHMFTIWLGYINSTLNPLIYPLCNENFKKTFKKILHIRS
Sequence of 5-hydroxytryptamine receptor 2A (Rattus norvegicus) (P14842 whole entry): as the sequence (P14842 whole entry) above
Sequence of Norepinephrine transporter (Rattus norvegicus) (Q9WTR4 as listed by the source): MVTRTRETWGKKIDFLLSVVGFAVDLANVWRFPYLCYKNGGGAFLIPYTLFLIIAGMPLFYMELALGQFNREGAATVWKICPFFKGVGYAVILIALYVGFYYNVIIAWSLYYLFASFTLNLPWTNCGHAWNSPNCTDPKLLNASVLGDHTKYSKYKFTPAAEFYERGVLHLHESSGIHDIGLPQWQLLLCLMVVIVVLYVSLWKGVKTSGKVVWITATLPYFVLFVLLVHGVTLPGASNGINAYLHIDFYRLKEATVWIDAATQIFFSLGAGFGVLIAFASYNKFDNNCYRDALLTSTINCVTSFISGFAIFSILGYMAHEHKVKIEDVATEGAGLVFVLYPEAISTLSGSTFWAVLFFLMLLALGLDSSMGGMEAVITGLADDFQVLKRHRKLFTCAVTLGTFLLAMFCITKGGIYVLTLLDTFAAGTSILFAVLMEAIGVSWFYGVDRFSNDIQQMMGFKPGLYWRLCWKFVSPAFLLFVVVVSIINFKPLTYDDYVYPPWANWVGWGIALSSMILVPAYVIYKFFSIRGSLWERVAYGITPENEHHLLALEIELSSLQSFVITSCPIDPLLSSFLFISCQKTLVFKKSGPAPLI

Regarding `CC(CN1CCN(c2cccc(Cl)c2)CC1)Cn1nc2ccccn2c1=O` (centres undefined), the inhibition in experiment [1] is 27%; in [2] it was 0%; in [3], 4%; in [5] it was 3%; in experiment [6] it was 7%; in experiment [8], 34%. The inhibition in experiment [9] stood at 52%. Moreover, the IC50 was 531 nM in experiment [4] and 94 nM in [7].
Take `CC1CN(CCCn2nc3ccccn3c2=O)CCN1c1cccc(Cl)c1` (centres undefined): the inhibition in experiment [1] came to 25%; in [2], 0%; in [3] it was 15%; in experiment [5], 0%; in experiment [6], 7%; in [8], 68%. The inhibition in experiment [9] worked out at 34%.
Consider `C[C@@H]1CN(c2cccc(Cl)c2)CCN1CCCn1nc2ccccn2c1=O`, for which the Kb is 12.6 nM in experiment [10] and 158 nM in [11]. Further, the IC50 in [12] turned out to be 234 nM; in [13] it was 533 nM.
Take `CC(CCn1nc2ccccn2c1=O)N1CCN(c2cccc(Cl)c2)CC1` (centres undefined): the inhibition in experiment [1] is 26%; in [2], 0%; in experiment [3] it was 63%; in experiment [5] it was 2%; in experiment [6], 31%; in experiment [8], 58%. For the same molecule, the inhibition in experiment [9] was found to be 65%. The IC50 was 627 nM in experiment [4] and 17 nM in experiment [7].
Consider `CC1C(=O)N(c2cccc(Cl)c2)CCN1CCCn1nc2ccccn2c1=O` (centres undefined), for which the inhibition in experiment [1] is 2%; in experiment [2], 0%; in experiment [3], 0%; in [5], 4%; in [6], 4%; in experiment [8] it was 9%. The inhibition in experiment [9] stood at 0%.
On to `O=c1n(CCCNCCNc2cccc(Cl)c2)nc2ccccn12`, for which the inhibition in experiment [1] amounted to 8%; in experiment [2], 0%; in [3] it was 10%; in experiment [5], 3%; in [6], 0%; in [8], 29%. The inhibition in [9] was determined as 4%.
Consider `CN(CCCn1nc2ccccn2c1=O)CCNc1cccc(Cl)c1`, for which the inhibition worked out at 10% in experiment [1]; 4% in experiment [2]; 15% in experiment [3]; 2% in [5]; 0% in experiment [6]; 30% in experiment [8]. Besides, the inhibition in [9] is 0%.
Regarding `CCC1CN(c2cccc(Cl)c2)CCN1CCCn1nc2ccccn2c1=O` (centres undefined), the inhibition stood at 44% in [1]; 0% in experiment [2]; 20% in [3]; 10% in [5]; 14% in [6]; 43% in experiment [8]. Also, in experiment [9], the inhibition was 60%. Also, the IC50 in experiment [4] came out at 493 nM; in [7], 169 nM.
For `CC(CN1CCN(c2cccc(Cl)c2)C(C)C1)Cn1nc2ccccn2c1=O` (centres undefined), the inhibition was 7% in experiment [1]; 0% in [2]; 6% in experiment [3]; 0% in experiment [5]; 12% in experiment [6]; 65% in [8]. Also, in experiment [9], the inhibition worked out at 20%.
As to `O=C1CN(CCCn2nc3ccccn3c2=O)CCN1c1cccc(Cl)c1`, the inhibition in experiment [1] worked out at 5%; in experiment [2], 0%; in experiment [3] it was 2%; in [5] it was 0%; in [6], 2%; in [8], 12%. For the same molecule, in [9], the inhibition was found to be 5%.
Regarding `CC1CN(CCCn2nc3ccccn3c2=O)C(C)(C)CN1c1cccc(Cl)c1` (centres undefined), the inhibition amounted to 11% in [1]; 0% in [2]; 38% in experiment [3]; 3% in experiment [5]; 9% in [6]; 81% in [8]. The inhibition in experiment [9] is 40%.
As for `C[C@H]1CN(c2cccc(Cl)c2)CCN1CCCn1nc2ccccn2c1=O`, the figures for the IC50 in experiment [14] and in experiment [12] were 981 nM and 25.4 nM, respectively. Further, the Kb in experiment [10] is 3.16 nM; in experiment [11], 3980 nM.
As for `CN(CCNCCCn1nc2ccccn2c1=O)c1cccc(Cl)c1`, the inhibition in experiment [1] was 12%; in [2], 0%; in [3], 23%; in experiment [5], 4%; in experiment [6], 0%; in experiment [8] it was 65%. Moreover, the inhibition in experiment [9] is 0%.
As to `O=c1n(CCCN2CCN(c3cccc(Cl)c3)CC2)nc2ccccn12`, the inhibition in experiment [2] worked out at 0%; in [5] it was 12%; in [6] it was 5%; in experiment [9], 78%.
On to `CC1CN(c2cccc(Cl)c2)CCN1CCCn1nc2ccccn2c1=O` (centres undefined), for which the inhibition in experiment [1] came to 37%; in experiment [2], 2%; in experiment [3] it was 45%; in experiment [5], 8%; in [6] it was 13%; in experiment [8], 43%. Also, in experiment [9], the inhibition came out at 69%. Moreover, the IC50 in experiment [4] came out at 471 nM; in experiment [7], 31 nM.

The term inhibition denotes the percentage by which the read-out fell short of the control. The low end stands for little suppression, the high end for strong suppression. For orientation: IC50 means the midpoint of a concentration-inhibition curve. Lower therefore signals higher potency.
